Measured values published in ChEMBL document CHEMBL3232875, “Prenylated benzoylphloroglucinols and xanthones from the leaves of Garcinia oblongifolia with antienteroviral activity” (J Nat Prod, 2014).

What was measured:
[1] = Selectivity index, ratio of CC50 for African green monkey Vero cells to IC50 for Enterovirus 71 BrCr; type: functional
In short: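 SI computed as CC50 (Vero, 4-day MTT) divided by IC50 (EV71 BrCr CPE inhibition, 100 × TCID50, 4-day MTT) for each compound.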

[2] = Antiviral activity against Enterovirus 71 BrCr infected in African green monkey Vero cells assessed as inhibition of virus-induced cytopathic effect after 4 days by MTT assay; type: functional, cell-based, Human enterovirus 71 (strain BRCR)
In short: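 EV71 strain BrCr grown in Vero cells kept in DMEM with 2% FBS; titer by TCID50 end-point dilution. Vero cells inoculated with 100 × TCID50 virus plus serially diluted compounds (DMSO stocks); ribavirin positive control. After four days, morphology checked by light microscopy and viability by MTT to give CPE inhibition rate; IC50 by Forecast function. Mean ± SD, three independent assays, quadruplicate per concentration.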

[3] = Cytotoxicity against African green monkey Vero cells after 4 days by MTT assay; type: cell-based; conditions: chlorocebus sabaeus
In short: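 Vero cells treated or untreated with serially diluted compounds (100 mM DMSO stocks) for four days, viability read by MTT; CC50 calculated by Forecast function. Mean ± SD of three independent assays, each concentration in quadruplicate.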

[4] = Enterovirus A, Vero, 96 h, read-out: IC50

Compound | IC50 ([2]; vero) | also measured
CC(=O)C[C@H]1[C@@H]2C[C@]3(CC=C(C)C)C(=O)[C@@]1(C(=O)c1ccccc1)C(=O)[C@@](CC=C(C)C)(C3=O)C2(C)C | – | Ratio CC50/IC50 [1]: 1.5; IC50 [2, 4]: 31.1 µM; CC50 at 96 h [3]: 47 µM
CC(=O)C[C@@H]1[C@@H]2C[C@]3(CC=C(C)C)C(=O)[C@@]1(C(=O)c1ccc(O)c(O)c1)C(=O)[C@@](CC=C(C)C)(C3=O)C2(C)C | Not Active | –
CC(C)=CCC/C(C)=C/C[C@@H]1C[C@@]2(CC=C(C)C)C(=O)[C@H](C(=O)C(C(=O)c3ccccc3)=C2O)C1(C)C | Not Active | –
CC(C)=CCC/C(C)=C/C[C@@H]1C[C@@]2(CC=C(C)C)C(=O)C(OC(=O)c3ccccc3)=C(O)[C@H](C2=O)C1(C)C | – | Ratio CC50/IC50 [1]: 2.4; IC50 [2, 4]: 16.1 µM; CC50 at 96 h [3]: 37.8 µM
C=C(C)C(=O)CC/C(C)=C/C[C@@H]1C[C@@]2(CC=C(C)C)C(=O)[C@H](C(=O)C(C(=O)c3ccccc3)=C2O)C1(C)C | Not Active | –
C=C(CCC=C(C)C)C(=O)C[C@H]1C[C@@]2(CC=C(C)C)C(=O)[C@H](C(=O)C(C(=O)c3ccccc3)=C2O)C1(C)C | Not Active | –
CC(C)=CC[C@@]12C[C@@H](C)C(C)(C)[C@@H](C(=O)C(C(=O)c3ccccc3)=C1O)C2=O | Not Active | –
C=C(C)[C@@H](O)CC/C(C)=C/C[C@@H]1C[C@@]2(CC=C(C)C)C(=O)[C@H](C(=O)C(C(=O)c3ccccc3)=C2O)C1(C)C | Not Active | –
CC(C)=CCC/C(C)=C/C[C@H]1C[C@@]23C[C@@H](C(C)(C)O)OC2=C(C(=O)c2ccccc2)C(=O)[C@H](C3=O)C1(C)C | Not Active | –
CC(C)=CCC/C(C)=C/C[C@H]1C[C@@]23C[C@H](O)C(C)(C)OC2=C(C(=O)c2ccccc2)C(=O)[C@H](C3=O)C1(C)C | Not Active | –
C=C(C)[C@H](O)CC/C(C)=C/C[C@H]1C[C@@]2(CC=C(C)C)C(=O)[C@](CC=C(C)C)(C(=O)C(C(=O)c3ccc(O)c(O)c3)=C2O)C1(C)C | Not Active | –
CC(C)=CCC/C(C)=C/C[C@H]1C[C@@]2(CC=C(C)C)C(=O)[C@](CC=C(C)C)(C(=O)C(C(=O)c3cccc(O)c3)=C2O)C1(C)C | Not Active | –
COc1cc(O)c2c(=O)c3c(O)cc(O)c(OC)c3oc2c1 | Not Active | –
COc1cc(O)c2c(=O)c3cc(CC=C(C)C)c(O)c(O)c3oc2c1C/C=C(\C)CCC=C(C)C | Not Active | –
COc1c(CC=C(C)C)c(O)c2c(=O)c3ccc(O)c(O)c3oc2c1CC=C(C)C [DULXANTHONE B] | Not Active | –
CC(C)=CCC/C(C)=C/C[C@@H]1C[C@]2(CC=C(C)C)C(=O)[C@@](CC=C(C)C)(C(=O)C(C(=O)c3ccc(O)c(O)c3)=C2O)[C@@]1(C)CCC=C(C)C [OBLONGIFOLIN C] | Not Active | –
NC(=O)c1ncn([C@@H]2O[C@H](CO)[C@@H](O)[C@H]2O)n1 [RIBAVIRIN] | – | Ratio CC50/IC50 [1]: >4; IC50 [2, 4]: 253 µM; CC50 at 96 h [3]: > 1000 µM
